Screens (PubChem)
NR2E3 ag-1 – activates human NR2E3 receptor; Q9Y5X4; CHO-S Gal4-NCOR/VP16-NR2E3 two-hybrid, luciferase; inhibition of corepressor binding, % at 3.98 µM; hit rate 0.35% among 360,000;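 active = inhibition above the mean of all tested compounds plus 3 SD, cut at about 70% in these data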;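 note: 0% = DMSO with NR2E3 transfected cells and 100% = cells lacking NR2E3 construct; higher means lower luciferase signal from less NR2E3 corepressor binding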
PKA-R1A act – PKA-R1A complex activation; PKA-R1A dissociation, Cy5-IP20 fluorescence polarization; scaled: DMSO 0%, 113 µM cGMP 100%; activation, % at 11.4 µM; hit rate 0.083% among 340,000; AID 504707;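 active = percent activation above the mean of all tested compounds plus 3 SD, cut at about 19% in these data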;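 note: higher means more PKAc released from R1A so a rise in polarization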
PKA-R2B activ – PKA-R2B complex activation | P22694+P31323 | PKA-R2B holoenzyme dissociation, Cy5-IP20 fluorescence polarization; R2B truncated from residue 108, S112A mutant; 0% DMSO only, 100% 113 µM cGMP | activation, % at 11.4 µM | hit rate 0.079% among 340,000 | AID 504700;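 active = activation above a cutoff set at the mean over all compounds plus 3 SD, cut at about 18% in these data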;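 note: higher means more holoenzyme dissociation and a rise in polarization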
Target sequence (P31323 whole entry, looked up, other chains not shown, the tested form may be a part): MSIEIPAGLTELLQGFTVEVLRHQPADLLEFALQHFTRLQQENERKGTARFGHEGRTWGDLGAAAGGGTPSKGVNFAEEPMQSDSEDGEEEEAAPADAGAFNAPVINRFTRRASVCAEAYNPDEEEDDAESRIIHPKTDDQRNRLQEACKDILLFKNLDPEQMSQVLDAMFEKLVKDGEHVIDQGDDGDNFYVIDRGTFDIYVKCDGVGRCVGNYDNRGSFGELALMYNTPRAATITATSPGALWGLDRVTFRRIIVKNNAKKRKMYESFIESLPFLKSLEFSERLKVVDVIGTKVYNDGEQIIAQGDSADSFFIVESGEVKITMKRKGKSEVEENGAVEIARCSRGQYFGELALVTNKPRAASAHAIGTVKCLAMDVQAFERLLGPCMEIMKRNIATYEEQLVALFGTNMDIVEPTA
NR1D1 modulator – Rev-erb alpha (human) modulation; hit rate 0.79% among 370,000; activity, % at 10 µM; AID 1259318; Rev-erbα–FITC-DNA binding, fluorescence polarization, 90 min; P20393;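 active = activity above about 14%, limit read from the data; passing the limit was not always enough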;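 note: 0% = DMSO wells with 35 nM protein and 100% = DMSO wells with 750 nM protein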
NR2E3 ag-2 – NR2E3 (human) agonism | GST-NR2E3/biotin-RetCOR TR-FRET, 1536-well | inhibition of corepressor binding, % at 4.78 µM | hit rate 0.12% among 320,000;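 active = percent inhibition above the cutoff of mean plus 3 SD of all tested compounds, set per screening campaign, cut at about 20% in these data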;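 note: 0% = DMSO wells and 100% = biotin wells as full block of FRET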
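System: GST-tagged NR2E3 plus biotinylated RetCOR corepressor; Amount: 1.35 nM GST-tagged NR2E3 final; Dosing: single nominal compound dose of 4.8 µM; Schedule: 5 h incubation at 4 °C; Technique: TR-FRET with europium anti-GST and streptavidin-D2, 340 nm excitation; Controls: biotin wells as high control, 0.6% DMSO wells as low control.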
PG9 Ab binder – binds the HIV-1 gp120 antibody PG9. TR-FRET gp120-PG9 antibody binding. AID 624416. inhibition, % at 6.7 µM. hit rate 0.43% among 360,000; in the data active = inhibition above about 8.5%
PG9 binder conf – confirmation of small molecules binding HIV-1 gp120 antibody PG9; hit rate 90% among 1,500; shares compounds with PG9 Ab binder; inhibition, % at 6.7 µM; TR-FRET PG9 antibody binding, biochemical; in the data active = inhibition above about 9%
PGV04 counter – binds control antibody PGV04 in PG9 binder counter-screen; shares compounds with PG9 Ab binder; hit rate 95% among 1,500; TR-FRET PGV04 antibody-gp120 binding, biochemical; inhibition, % at 6.7 µM; AID 651604; in the data active = inhibition above about 9.5%
NR1D1 mod conf – confirmation of modulators of human Rev-erb alpha DNA binding. shares compounds with NR1D1 modulator. Rev-erb alpha FITC-DNA binding, fluorescence polarization, 90 min. activation, % at 25 µM. hit rate 61% among 3,000;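 active = activation at or above a set limit, or at least 3 SD above the negative control mean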;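 note: 0% = 35 nM protein with DMSO and 100% = 750 nM protein high control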
RORg DNA counter – affects RORgamma DNA binding in a Rev-erb alpha counter-screen; IC50, µM; purified RORgamma protein-FITC-DNA binding, fluorescence polarization; hit rate 8% among 910; shares compounds with NR1D1 modulator;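 active = Compounds whose fitted half-maximal concentration for disrupting protein-DNA binding is below 10 micromolar; the record names Rev-erb in its text, so the target is in doubt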
* marks the source's active call; other numbers are inactive results; i = inactive; / = not tested or not shown. In the library only some 1.6% were active in any assay of this set; here they are far more common.

SMILES | NR2E3 ag-1 | PKA-R1A act | PKA-R2B activ | NR1D1 modulator | NR2E3 ag-2 | PG9 Ab binder | PG9 binder conf | PGV04 counter | NR1D1 mod conf | RORg DNA counter
COCCNc1nc2sc3c(c2c(=O)n1Cc1ccco1)CCCCC3 | -71 | 3 | -4 | 49* | -1 | 8.7* | 10* | 11* | 23* | /
CCn1c(=O)c(C(=O)Nc2ccccc2S(N)(=O)=O)c(O)c2ccccc21 | -49 | 3 | -2 | 20* | 3 | 15* | 7 | 14* | 17 | /
O=C(Nc1ccc(Cl)cc1)N1CCN(Cc2nc3ccccc3c(=O)[nH]2)CC1 | / | / | / | -7 | / | / | / | / | / | /
CCC(=O)O[C@H]1CCC2C3CCc4cc(O)ccc4C3CC[C@@]21C (some centres not stated) | / | / | / | -3 | / | / | / | / | / | /
COc1cc(NC(=O)C2CCCN(S(=O)(=O)c3ccc4[nH]c(=O)ccc4c3)C2)cc(OC)c1 (configuration not stated) | 1 | -18 | -7 | 1 | 4 | -2 | / | / | / | /
CCC(CO)Nc1cccc2c1S(=O)(=O)N(Cc1cn(Cc3ccc(F)cc3)nn1)Cc1ccccc1O2 (configuration not stated) | / | / | / | 2 | / | / | / | / | / | /
O=C(CSc1ncccc1-c1nc2ccccc2[nH]1)N1CCc2ccccc21 | -24 | -2 | -8 | 28* | 16 | 14* | 21* | 33* | 25* | /
O=[N+]([O-])c1cc(-c2nnc(-c3ccccc3)o2)ccc1Oc1ccc(Cl)cc1 | -90 | 13 | -6 | 5 | 2 | -1 | / | / | / | /
CCn1c(SCC(=O)Nc2cccc3ccccc23)nnc1-c1cccs1 | / | / | / | -1 | / | / | / | / | / | /
Fc1cccc2sc(Nc3nc4ccccc4s3)nc12 | -85 | 2 | -7 | 40* | -2 | 14* | 13* | 29* | 35* | >40
O=C(CCn1nnc2ccccc21)Nc1nnc(-c2ccccc2F)s1 | -21 | -7 | 5 | 28* | -2 | 13* | 23* | 38* | 17 | /
CC(=O)c1cc(-c2ccc3nonc3c2)c(=O)n2c1CCC2 | / | / | / | 6 | / | / | / | / | / | /
COC(=O)c1cc(Cl)c(NC(=O)c2cc3ccccc3o2)cc1OC | -41 | -18 | 7 | 28* | -10 | 8.7* | 5 | 38* | 0 | /
Cc1ccc(NS(=O)(=O)c2ccc(-n3cccn3)cc2)cc1Cl | 4 | -4 | -5 | -1 | / | -1 | / | / | / | /
CC(C)(C)Cc1nnc(NS(=O)(=O)c2ccccc2)s1 | -14 | -4 | -9 | 3 | 6 | 9.0* | 11* | 17* | / | /
C=CCN1C(=O)/C(=C2/Sc3ccc(OC)cc3N2C)SC1=Nc1cccc(O)c1 | -26 | -8 | 0 | 16* | 0 | 11* | 41* | 59* | 7 | /
O=S1(=O)c2ccc(Br)cc2OCCC2CCCCN21 (configuration not stated) | / | / | / | -4 | / | 0 | / | / | / | /
COC(=O)c1c(NC(=O)Cc2ccccc2)sc(C)c1C | -6 | -7 | -7 | 0 | -1 | 0 | / | / | / | /
COC(=O)Nc1nc(-c2ccccc2)c(C(=O)c2ccc(Cl)cc2)s1 | -14 | -11 | -3 | 30* | 1 | 44* | 44* | 65* | 31* | /
O=C(Nc1sc2c(c1C(=O)NCc1ccco1)CCCC2)c1ccc2c(c1)OCO2 | -67 | 0 | -1 | -2 | -2 | 15* | 8.6* | 20* | / | /
COc1ccc(-c2nn(C)c3sc(C(=O)NCc4ccco4)cc23)cc1OC | 9 | 1 | -8 | 58* | 10 | 10* | 13* | 18* | 52* | i
CC(Nc1c([N+](=O)[O-])c(=O)oc2ccccc12)C(Cl)c1ccccc1 (configuration not stated) | -1 | 1 | 4 | 6 | 5 | 2 | / | / | / | /
Cc1cc(C)c(NC(=O)CSc2nc3ncc(Br)cc3[nH]2)c(Cl)c1 | -13 | -2 | -4 | 47* | 0 | 35* | 39* | 63* | 64* | i
Fc1ccc2nc(Nc3nc4c(F)cccc4s3)sc2c1 | -100 | -6 | -5 | 16 | -1 | 11* | 14* | 21* | / | /
COc1ccc(-c2cc(C(=O)Nc3cc(OC)c(OC)c(OC)c3)no2)cc1OC | -25 | -8 | 1 | 0 | -3 | / | / | / | / | /
SMILES | NR2E3 ag-1 | PKA-R1A act | PKA-R2B activ | NR1D1 modulator | NR2E3 ag-2 | PG9 Ab binder | PG9 binder conf | PGV04 counter | NR1D1 mod conf | RORg DNA counter
COC(=O)[C@]12C[C@H](CC(=O)NCCC(C)C)C(=O)N(Cc3ccc(Cl)cc3Cl)C1=C[C@H](C1CCCC1)O[C@@H]2C | / | / | / | -2 | / | / | / | / | / | /
N#Cc1ccc(-c2nc3ccc(Br)cn3c2Cc2ccccc2)cc1 | -37 | -7 | -1 | 22* | / | 10* | 14* | 23* | 14* | /
CC[C@H](C(=O)Nc1ccccc1N1CCCC1)c1ccccc1 | / | / | / | 6 | / | / | / | / | / | /
O=c1[nH]c(/C=C/c2cccc3ccccc23)nc2ccccc12 | -65 | 11 | -3 | 60* | 2 | 33* | 45* | 46* | 25* | /
O=C1c2cccc3cccc(c23)C(=O)N1OS(=O)(=O)c1ccccc1 | 5 | -6 | -11 | 59* | 3 | 28* | 28* | 62* | 10 | /
Cc1sc2nc(SCC(=O)NCc3ccco3)n(CCc3ccccc3)c(=O)c2c1C | -9 | -10 | -12 | 61* | 4 | 28* | 30* | 34* | 62* | i
O=C(Nc1ccc2c(c1)C(=O)NC2=O)c1cc(Cl)ccc1Cl | 3 | -1 | -1 | 144* | 2 | 9.5* | 10* | 15* | 121* | >40
O=S(=O)(c1cccc(Br)c1)N1CCN(c2ncnc3scc(-c4ccccc4)c23)CC1 | -37 | 5 | -3 | -4 | / | 1 | / | / | / | /
CCCC1CCC2(CC1)CCC2OC(=O)Nc1ccc(F)cc1 (configuration not stated) | / | / | / | 4 | / | / | / | / | / | /
CCc1nnc(NC(=O)CSc2nc3cc4c(cc3cc2C)OCCO4)s1 | 10 | -8 | 2 | 47* | 0 | 12* | 25* | 43* | 47* | >40
O=C(CSc1nnc(-c2cccnc2)o1)Nc1cccc(Cl)c1 | -18 | -4 | 2 | 0 | 2 | 1 | / | / | / | /
COCCCN1C(=O)[C@H](CC(=O)N2CCCCC2)[C@]2(C(=O)OC)CCCCC=C12 | / | / | / | 1 | / | / | / | / | / | /
CCOC(=O)c1sc2nc(C)nc(NCCc3ccc(S(N)(=O)=O)cc3)c2c1C | -15 | 7 | -2 | 40* | 3 | 18* | 27* | 47* | 16 | /
CCOc1ccc(CCNC(=O)c2cc3ccsc3n2C)cc1OCC | / | / | / | 1 | / | / | / | / | / | /
CC(C)C[C@H]1COc2cccc(F)c2S(=O)(=O)N1Cc1cn(Cc2ccc(C(F)(F)F)cc2)nn1 | / | / | / | -1 | / | / | / | / | / | /
